Active and inactive are the calls of the source. The calls are words filed in the database; no cut-off is given here. Non-standard residues stand in square brackets, D forms with d. Residues, ends and D or L forms follow the SMILES beside them. *: point of attachment. Pyrrolidide = C1CCN(*)C1; Cbz = O=C(OCc1ccccc1)*; Dap = NC[C@H](N)C(=O)O
Tests used:
[1] = (§1) Inhibition of Norwalk virus recombinant His6-tagged protease using EDANS-EPDFHLQGPEDLAK-Dabcyl as substrate preincubated for 45 mins followed by substrate addition measured every 1 min for 30 mins by FRET analysis
Summary of the method: (§2)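 Protease purified on Ni-NTA, used at 0.5 μM final. Preincubated with inhibitor (0, 0.05, 0.2, 1, 5, 20, 100, 150 μM) in 50 mM NaH2PO4 pH 8, 50 mM NaCl, 5 mM TCEP, room temperature. Substrate added to 30 μM final. Fluorescence read at ex 360/em 460 nm at 37 °C. Ki derived from initial velocities by Morrison tight-binding fit.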

[2] = Selectivity ratio of Ki for Houston virus recombinant His6-tagged protease to Ki for Norwalk virus recombinant His6-tagged protease
[3] = Inhibition of Houston virus recombinant His6-tagged protease using EDANS-EPDFHLQGPEDLAK-Dabcyl as substrate preincubated for 45 mins followed by substrate addition measured every 1 min for 30 mins by FRET analysis; design: species or system genotype 2; summary of the method: as §2
Norwalk virus = test: as §1; summary of the method: as §2

| Compound | Ki [1] [µM] | Ratio Ki [2] | Ki [3] [µM] | inhibition (Norwalk virus) |
| --- | --- | --- | --- | --- |
| CC(C)C[C@H](NC(=O)[C@H](Cc1c[nH]cn1)NC(=O)OCc1ccccc1)C(=O)N[C@H](C=O)CCC(=O)N(C)C (Cbz-His-Leu-Glu(NMe2)-aldehyde) | 1.9 |  |  |  |
| CNC(=O)CC[C@@H](C=O)NC(=O)[C@H](Cc1ccccc1)NC(=O)[C@H](CC(C)C)NC(=O)OCc1ccccc1 (Cbz-Leu-Phe-Glu(NHMe)-aldehyde) | 5.1 |  |  |  |
| CC(=O)[C@H](CCC(=O)N(C)C)NC(=O)[C@H](Cc1ccccc1)NC(=O)[C@H](CC(C)C)NC(=O)OCc1ccccc1 | 150 |  |  |  |
| CC(C)C[C@H](NC(=O)OCc1ccccc1)C(=O)N[C@@H](Cc1ccccc1)C(=O)N[C@H](C=O)CCC(=O)N1CCCC1 (Cbz-Leu-Phe-Glu(Pyrrolidide)-aldehyde) | 0.075 |  |  |  |
| CC(=O)N[C@@H](CC(C)C)C(=O)N[C@@H](Cc1ccccc1)C(=O)N[C@H](C=O)CCC(=O)N(C)C (Ac-Leu-Phe-Glu(NMe2)-aldehyde) | 39 |  |  |  |
| CC(=O)NC[C@@H](C=O)NC(=O)[C@H](Cc1ccccc1)NC(=O)[C@H](CC(C)C)NC(=O)OCc1ccccc1 (Cbz-Leu-Phe-[Dap](Ac)-aldehyde) | 1.5 | 10 | 14 |  |
| CC(C)C[C@H](NC(=O)OCc1ccccc1)C(=O)N[C@@H](Cc1ccccc1)C(=O)N[C@H](C=O)CCC(=O)N(C)C (Cbz-Leu-Phe-Glu(NMe2)-aldehyde) | 0.12 | 60 | 7.5 |  |
| CC(C)C[C@H](NC(=O)OCc1ccccc1)C(=O)N1CCC[C@H]1C(=O)N[C@H](C=O)CCC(=O)N(C)C (Cbz-Leu-Pro-Glu(NMe2)-aldehyde) | 46 |  |  |  |
| CC(C)C[C@H](NC(=O)[C@H](C)NC(=O)OCc1ccccc1)C(=O)N[C@H](C=O)CCC(=O)N(C)C (Cbz-Ala-Leu-Glu(NMe2)-aldehyde) | 0.59 | 10 | 4.6 |  |
| CC(C)C[C@H](NC(=O)OCc1ccccc1)C(=O)N[C@@H](Cc1ccccc1)C(=O)N[C@H](C=O)CCC(=O)NC1CC1 | 1.4 |  |  |  |
| CC(C)C[C@H](NC(=O)[C@H](CCC(N)=O)NC(=O)OCc1ccccc1)C(=O)N[C@H](C=O)CCC(=O)N(C)C (Cbz-Gln-Leu-Glu(NMe2)-aldehyde) | 0.31 | 10 | 4.3 |  |
| CN(C)C(=O)CC[C@@H](C=O)NC(=O)[C@H](Cc1ccccc1)NC(=O)[C@H](CC(N)=O)NC(=O)OCc1ccccc1 (Cbz-Asn-Phe-Glu(NMe2)-aldehyde) | 1.6 |  |  |  |
| CCOC(=O)/C=C/[C@H](CNC(C)=O)NC(=O)[C@H](Cc1ccccc1)NC(=O)[C@H](CC(C)C)NC(=O)OCc1ccccc1 |  |  |  | inactive |
| CCOC(=O)/C=C/[C@H](CCC(N)=O)NC(=O)[C@H](Cc1ccccc1)NC(=O)[C@H](CC(C)C)NC(=O)OCc1ccccc1 |  |  |  | inactive |
| CC(C)[C@H](NC(=O)OCc1ccccc1)C(=O)N1CCC[C@H]1C(=O)N[C@H](C=O)CCC(=O)N(C)C (Cbz-Val-Pro-Glu(NMe2)-aldehyde) | 8.2 |  |  |  |
| CCOC(=O)/C=C/[C@H](CCC(=O)N(C)C)NC(=O)[C@H](Cc1ccccc1)NC(=O)[C@H](CC(C)C)NC(=O)OCc1ccccc1 |  |  |  | inactive |
